Reference: ChEMBL document CHEMBL1130421, “A facile, alternative synthesis of 4'-thioarabinonucleosides and their biological activities” (J Med Chem, 1997)
Converted amounts (≈) assume the structure as drawn.

Tests used:
CCRF-HSB-2 = experiment: Antiproliferative effects on CCRF-HSB-2 (human leukemia) cells.; format: functional, cell-based
Outline: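 CCRF-HSB-2 cells at 1.1 × 10⁵ cells/mL in RPMI 1640 + 10% FBS. Compound added in medium or PBS as serial 0.5 log₁₀ dilutions. Incubated 3 days at 37 °C, 5% CO₂. MTT then added for another 4 h; formazan solubilized in acidic DMF/SDS. A570 read against 690 nm reference. IC50 read graphically from dose-inhibition curve.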

Human alphaherpesvirus 1 = experiment: Antiviral activity against herpes simplex virus-1 VR-3 strain in HEL ([…]) cells.; format: functional; details: Human alphaherpesvirus 1, HEL; read-out: ED50 (the source's name)
Outline: (§1)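 Plaque reduction assay in HEL cells. Strains: HSV-1 VR-3, HSV-2 MS, HCMV AD 169. Run as described earlier.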

Human alphaherpesvirus 2 = experiment: Antiviral activity against herpes simplex virus-2 (HSV-2) Ms strain in HEL ([…]) cells.; format: functional; details: Human alphaherpesvirus 2, HEL; read-out: ED50 (the source's name); outline: as §1
Human alphaherpesvirus 3 = experiment: Antiviral activity against varicella zoster virus (VZV) Oka strain in HEL ([…]) cells.; format: functional; details: Human alphaherpesvirus 3, HEL; read-out: ED50 (the source's name)
Human betaherpesvirus 5 = experiment: Antiviral activity against human cytomegalovirus (HCMV) AD 169 strain HEL ([…]) cells.; format: functional; details: Human betaherpesvirus 5, HEL; read-out: ED50 (the source's name); outline: as §1

| Structure (SMILES) | IC50 (CCRF-HSB-2) [µg/mL] | EC50 (Human alphaherpesvirus 1) [µg/mL] | EC50 (Human alphaherpesvirus 2) [µg/mL] | EC50 (Human alphaherpesvirus 3) [µg/mL] | EC50 (Human betaherpesvirus 5) [µg/mL] |
| --- | --- | --- | --- | --- | --- |
| Nc1nc(N)c2ncn([C@@H]3S[C@H](CO)[C@@H](O)[C@@H]3O)c2n1 | 0.2 (≈ 0.67 µM) | 0.52 (≈ 1.74 µM) | 0.4 (≈ 1.34 µM) | 0.11 (≈ 0.369 µM) | 0.022 (≈ 0.0737 µM) |
| O=c1[nH]c(=O)n([C@H]2S[C@H](CO)[C@@H](O)[C@@H]2O)cc1/C=C/Br | > 100 | > 100 | > 100 | > 50 | > 50 |
| CCc1cn([C@@H]2S[C@H](CO)[C@@H](O)[C@@H]2O)c(=O)[nH]c1=O | > 100 | 0.43 (≈ 1.49 µM) | 6.5 (≈ 22.5 µM) | > 50 | > 50 |
| Nc1ncnc2c1ncn2[C@@H]1O[C@H](CO)[C@@H](O)[C@@H]1O [VIDARABINE] | 12.9 (≈ 48.3 µM) | 17.1 (≈ 64 µM) | 6.6 (≈ 24.7 µM) | 1.17 (≈ 4.38 µM) | 6.45 (≈ 24.1 µM) |
| Nc1nc(O)c2ncn([C@@H]3S[C@H](CO)[C@@H](O)[C@@H]3O)c2n1 | 0.29 (≈ 0.969 µM) | 0.49 (≈ 1.64 µM) | 0.59 (≈ 1.97 µM) | 0.11 (≈ 0.368 µM) | 0.01 (≈ 0.0334 µM) |
| O=c1[nH]c(=O)n([C@@H]2S[C@H](CO)[C@@H](O)[C@@H]2O)cc1/C=C/Cl | > 100 | 0.97 (≈ 3.02 µM) | 71 (≈ 221 µM) | > 50 | > 50 |
| Nc1nc2c(ncn2COC(CO)CO)c(=O)[nH]1 [GANCICLOVIR] | 17 (≈ 66.6 µM) | 0.016 (≈ 0.0627 µM) | 0.039 (≈ 0.153 µM) | 0.21 (≈ 0.823 µM) | 0.21 (≈ 0.823 µM) |
| O=c1[nH]c(=O)n([C@@H]2S[C@H](CO)[C@@H](O)[C@@H]2O)cc1/C=C/Br | > 100 | 0.82 (≈ 2.25 µM) | 58 (≈ 159 µM) | 0.2 (≈ 0.548 µM) | > 50 |
| O=c1[nH]c(=O)n([C@H]2S[C@H](CO)[C@@H](O)[C@@H]2O)cc1I | > 100 | > 100 | > 100 | > 50 | > 50 |
| O=c1[nH]c(=O)n([C@@H]2S[C@H](CO)[C@@H](O)[C@@H]2O)cc1I | > 100 | 3.5 (≈ 9.06 µM) | 13.6 (≈ 35.2 µM) | 27.1 (≈ 70.2 µM) | > 50 |
| Nc1nc(N)c2ncn([C@H]3S[C@H](CO)[C@@H](O)[C@@H]3O)c2n1 | > 100 | > 100 | > 100 | > 50 | > 50 |
| Nc1ccn([C@@H]2O[C@H](CO)[C@@H](O)[C@@H]2O)c(=O)n1 [CYTARABINE] | 0.0086 (≈ 0.0354 µM) |  |  |  |  |
| CCc1cn([C@H]2S[C@H](CO)[C@@H](O)[C@@H]2O)c(=O)[nH]c1=O | > 100 | > 100 | > 100 | > 50 | > 50 |
| O=c1[nH]c(=O)n([C@@H]2O[C@H](CO)[C@@H](O)[C@@H]2O)cc1/C=C/Br [SORIVUDINE] | > 100 | 0.036 (≈ 0.103 µM) | 62 (≈ 178 µM) | 0.0013 (≈ 0.00372 µM) | > 50 |
| Nc1ncnc2c1ncn2[C@@H]1S[C@H](CO)[C@@H](O)[C@@H]1O | 14.8 (≈ 52.2 µM) | 18.4 (≈ 64.9 µM) | 13.5 (≈ 47.7 µM) | 1.85 (≈ 6.53 µM) | 1.36 (≈ 4.8 µM) |
| Cc1cn([C@H]2S[C@H](CO)[C@@H](O)[C@@H]2O)c(=O)[nH]c1=O | 42 (≈ 153 µM) | > 100 | > 100 | > 50 | > 50 |
| Cc1cn([C@@H]2S[C@H](CO)[C@@H](O)[C@@H]2O)c(=O)[nH]c1=O | > 100 | 0.77 (≈ 2.81 µM) | 4.6 (≈ 16.8 µM) | 6.6 (≈ 24.1 µM) | 44 (≈ 160 µM) |
| Nc1ncnc2c1ncn2[C@H]1S[C@H](CO)[C@@H](O)[C@@H]1O | > 100 | > 100 | > 100 | > 50 | > 50 |
| O=c1[nH]c(=O)n([C@H]2S[C@H](CO)[C@@H](O)[C@@H]2O)cc1/C=C/Cl | > 100 | > 100 | > 100 | > 50 | > 50 |
| Nc1nc2c(ncn2COCCO)c(=O)[nH]1 [ACYCLOVIR] | > 100 | 0.14 (≈ 0.622 µM) | 0.23 (≈ 1.02 µM) |  | 6.9 (≈ 30.6 µM) |
